Reference: ChEMBL document CHEMBL4382232, “Grayanane Diterpenoid Glucosides from the Leaves of Rhododendron micranthum and Their Bioactivities Evaluation” (2018)
Activity calls are given as the source filed them. The rule behind the calls is not given here.

Experiments:
RAW264.7 = test: Anti-inflammatory activity in mouse RAW264.7 cells assessed as inhibition of LPS-induced NO production at 40 uM; assay type: functional, cell-based
MCF7 = test: Cytotoxicity against human MCF7 cells at 40 uM after 48 hrs by MTT assay; assay type: functional, cell-based
SW480 = test: Cytotoxicity against human SW480 cells at 40 uM after 48 hrs by MTT assay; assay type: functional, cell-based
SMMC-7721 = test: Cytotoxicity against human SMMC7721 cells at 40 uM after 48 hrs by MTT assay; assay type: functional, cell-based
A549 = test: Cytotoxicity against human A549 cells at 40 uM after 48 hrs by MTT assay; assay type: functional, cell-based
HL-60 = test: Cytotoxicity against human HL60 cells at 40 uM after 48 hrs by MTT assay; assay type: functional, cell-based
[1] = target: T1, Tyrosine-protein phosphatase non-receptor type 1 (Homo sapiens) (UniProt P18031); test: Inhibition of recombinant human PTP1B at 40 uM using pNPP as substrate preincubated for 10 mins followed by substrate addition and measured after 30 mins at 5 mins time interval for 30 mins
T1 sequence (whole entry): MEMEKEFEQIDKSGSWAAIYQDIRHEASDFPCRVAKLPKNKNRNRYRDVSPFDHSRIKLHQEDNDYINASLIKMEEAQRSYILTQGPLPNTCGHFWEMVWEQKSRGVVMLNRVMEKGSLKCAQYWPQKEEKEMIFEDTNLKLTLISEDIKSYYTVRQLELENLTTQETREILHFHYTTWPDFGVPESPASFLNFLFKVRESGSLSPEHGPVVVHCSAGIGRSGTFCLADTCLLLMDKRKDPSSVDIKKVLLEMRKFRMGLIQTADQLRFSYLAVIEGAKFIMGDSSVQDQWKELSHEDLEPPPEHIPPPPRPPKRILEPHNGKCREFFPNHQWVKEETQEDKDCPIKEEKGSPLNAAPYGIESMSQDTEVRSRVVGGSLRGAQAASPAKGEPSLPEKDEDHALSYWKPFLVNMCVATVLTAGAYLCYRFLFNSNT

Mus musculus = test: Antinociceptive activity in Kunming mouse model of acetic-acid-induced writhing assessed as inhibition of writhing numbers at 5 mg/kg measured for 30 mins relative to control; assay type: functional; conditions: for inhibition in vivo at 5 mg/kg: 0.5 h
In short: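 Acetic-acid-induced writhing model in Kunming mice (10 per group); doses 0.2, 1.0 and 5.0 mg/kg; vehicle-treated and morphine positive-control groups; inhibition of writhing relative to vehicle; mean ± SEM; one-way ANOVA with Bonferroni test. Animal work approved by institutional ethics committee.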

Compound | inhibition (RAW264.7) | Activity (MCF7) | Activity (SW480) | Activity (SMMC-7721) | Activity (A549) | Activity (HL-60) | inhibition [1] | inhibition (Mus musculus) | inhibition in vivo at 5 mg/kg (Mus musculus) [%]
C=C1[C@@H]2CC[C@@H]3C[C@]2(C=C3C)C[C@@H](O)[C@@]2(O)[C@H]1C[C@H](O[C@@H]1O[C@H](CO)[C@@H](O)[C@H](O)[C@H]1O)C2(C)C | inactive | inactive | inactive | inactive | inactive | inactive | inactive |  | 
C=C1[C@H]2C[C@H](O)C(C)(C)[C@]2(O)CC[C@@]23C[C@@](O)(CC[C@@H]12)[C@](C)(O[C@@H]1O[C@H](CO)[C@@H](O)[C@H](O)[C@H]1O)C3 | inactive | inactive | inactive | inactive | inactive | inactive | inactive | Active | 
C=C1[C@H]2C[C@H](O[C@@H]3O[C@H](CO)[C@@H](O)[C@H](O)[C@H]3O)C(C)(C)[C@@]2(O)[C@H](O)C[C@@]23C[C@@H](CC[C@@H]12)[C@](C)(O)C3 | inactive | inactive | inactive | inactive | inactive | inactive | inactive | inactive | 
C=C1[C@@H]2CC[C@@H]3[C@@H](O)[C@@]2(C[C@@H](O)[C@@]2(O)[C@H]1C[C@H](O[C@@H]1O[C@H](CO)[C@@H](O)[C@H](O)[C@H]1O)C2(C)C)C[C@@]3(C)O | inactive | inactive | inactive | inactive | inactive | inactive | inactive |  | > 50
C=C1[C@@H]2CC[C@@H]3C[C@@]2(C[C@@H](O)[C@@]2(O)[C@H]1C[C@H](O[C@@H]1O[C@H](CO)[C@@H](O)[C@H](O)[C@H]1O)C2(C)C)C[C@@]3(C)O | inactive | inactive | inactive | inactive | inactive | inactive | inactive | Active | 
C=C1[C@H]2C[C@H](O[C@@H]3O[C@H](CO)[C@@H](O)[C@H](O)[C@H]3O)C(C)(C)[C@]2(O)CC[C@@]23C[C@@](O)(CC[C@@H]12)[C@](C)(O)C3 | inactive | inactive | inactive | inactive | inactive | inactive | inactive |  | 
C=C1[C@@H]2CC[C@@H]3C[C@@]2(C[C@@H](O)[C@@]2(O)[C@H]1C[C@H](O)C2(C)C)C[C@@]3(C)O[C@@H]1O[C@H](CO)[C@@H](O)[C@H](O)[C@H]1O | inactive | inactive | inactive | inactive | inactive | inactive | inactive |  | > 50
C[C@H]1[C@@H]2C[C@H](O[C@@H]3O[C@H](CO)[C@@H](O)[C@H](O)[C@H]3O)C(C)(C)[C@]23O[C@]12CC[C@@H]1C[C@@]2(C[C@H]3O)C[C@@]1(C)O | inactive | inactive | inactive | inactive | inactive | inactive | inactive | Active | 
CC1(C)[C@@H](O[C@@H]2O[C@H](CO)[C@@H](O)[C@H](O)[C@H]2O)C[C@H]2[C@](C)(O)[C@@H]3CC[C@@H]4[C@@H](O)[C@@]3(C[C@@H](O)[C@@]21O)C[C@@]4(C)O | inactive | inactive | inactive | inactive | inactive | inactive | inactive |  | > 50
CC1=C2CC[C@@H]3[C@@H](O)[C@@]2(C[C@@H](O)[C@@]2(O)[C@H]1C[C@H](O[C@@H]1O[C@H](CO)[C@@H](O)[C@H](O)[C@H]1O)C2(C)C)C[C@@]3(C)O | inactive | inactive | inactive | inactive | inactive | inactive | inactive |  | > 50
C=C1[C@@H]2CC[C@@H]3C[C@]2(C[C@@]3(C)O)[C@H](O)[C@@H](O)[C@@]2(O)[C@H]1C[C@H](O[C@@H]1O[C@H](CO)[C@@H](O)[C@H](O)[C@H]1O)C2(C)C | inactive | inactive | inactive | inactive | inactive | inactive | inactive |  | 
C=C1[C@@H]2CC[C@H]3C(C)=C[C@]2(C[C@@H](O)[C@@]2(O)[C@H]1C[C@H](O[C@@H]1O[C@H](CO)[C@@H](O)[C@H](O)[C@H]1O)C2(C)C)[C@@H]3O | inactive | inactive | inactive | inactive | inactive | inactive | inactive |  | 50
C=C1[C@@H]2CC[C@@H]3C[C@@]2(C[C@@H](O)[C@@]2(O)[C@H]1C[C@@H](O[C@@H]1O[C@H](CO)[C@@H](O)[C@H](O)[C@H]1O)C2(C)C)C[C@@]3(C)O | inactive | inactive | inactive | inactive | inactive | inactive | inactive | Active | 
C=C1[C@H]2C[C@H](O)C(C)(C)[C@]2(O)CC[C@@]23C[C@@H](CC[C@@H]12)[C@](C)(O[C@@H]1O[C@H](CO)[C@@H](O)[C@H](O)[C@H]1O)C3 | inactive | inactive | inactive | inactive | inactive | inactive | inactive | inactive | 
CC(=O)O[C@@H]1[C@H]2CC[C@H]3[C@@](C)(O)[C@@H]4C[C@H](O[C@@H]5O[C@H](CO)[C@@H](O)[C@H](O)[C@H]5O)C(C)(C)[C@@]4(O)[C@H](O)C[C@@]13C[C@@]2(C)O | inactive | inactive | inactive | inactive | inactive | inactive | inactive | inactive | 
C=C1[C@@H]2CC[C@@H]3[C@@H](OC(C)=O)[C@@]2(C[C@@H](O)[C@@]2(O)[C@H]1C[C@H](O)C2(C)C)C[C@@]3(C)O[C@@H]1O[C@H](CO)[C@@H](O)[C@H](O)[C@H]1O | inactive | inactive | inactive | inactive | inactive | inactive | inactive |  | > 50
C=C1[C@@H]2CC[C@@H]3[C@@H](OC(C)=O)[C@@]2(C[C@@H](O)[C@@]2(O)[C@H]1C[C@H](O[C@@H]1O[C@H](CO)[C@@H](O)[C@H](O)[C@H]1O)C2(C)C)C[C@@]3(C)O | inactive | inactive | inactive | inactive | inactive | inactive | inactive | Active | 
C=C1[C@H]2C[C@H](O)C(C)(C)[C@@]2(O)[C@H](O)C[C@@]23C[C@@H](CC[C@@H]12)[C@](C)(O[C@@H]1O[C@H](CO)[C@@H](O)[C@H](O)[C@H]1O)C3 | inactive | inactive | inactive | inactive | inactive | inactive | inactive | Active | 
